Measurements: ChEMBL document CHEMBL2440116, “Structure-activity relationships of 2-aminothiazoles effective against Mycobacterium tuberculosis” (Bioorg Med Chem, 2013)
Values after ≈ are worked out from the molar mass of the structure shown.

Tests used:
[1] = test system: Mycobacterium tuberculosis; test: Antitubercular activity against Mycobacterium tuberculosis H37Rv in Middlebrook 7H9 broth with glucose after 7 to 14 days by broth microdilution method; type: functional
In short: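 Broth microdilution of H37Rv in 7H9 with 0.8 g/L NaCl, 5 g/L BSA fraction V, 4 g/L glucose and 0.05% Tyloxapol. Run in quadruplicate from DMSO stocks with DMSO controls; isoniazid positive control.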

[2] = Therapeutic index, ratio of EC50 for african green monkey Vero cells to MIC for Mycobacterium tuberculosis H37Rv; type: cell-based; conditions: read-out: TI
[3] = test system: Mycobacterium tuberculosis; test: Antitubercular activity against Mycobacterium tuberculosis H37Rv in Middlebrook 7H9 broth with butyrate after 7 to 14 days by broth microdilution method; type: functional
[4] = test system: Mycobacterium tuberculosis; test: Antitubercular activity against Mycobacterium tuberculosis H37Rv in GAST media with glycerol and alanine after 7 to 14 days by broth microdilution method; type: functional
[5] = test system: Vero; test: Cytotoxicity against african green monkey Vero cells after 72 hrs by MTT assay; type: cell-based; conditions: Chlorocebus sabaeus
In short: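 Vero (CCL-81) cells in MEM with 10% FBS, penicillin-streptomycin and Glutamax, seeded at 3.0×10⁴ per well and left to adhere overnight. Compounds added from DMSO at final 100–0.16 μM, triplicate, for 72 h at 37 °C, 4.5% CO2. Then MTT 1.0 mg/mL in phenol-red-free RPMI for 3 h, formazan dissolved in isopropanol, A570 minus A690. Viability taken relative to DMSO control; EC50 from dose-response curves.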

[6] = Solubility of the compound; type: physicochemical
[7] = test system: Liver microsomes; test: Drug metabolism in human liver microsomes; type: ADME, Microsome
[8] = test system: Liver microsomes; test: Half life in human liver microsomes; type: ADME, Microsome
[9] = test system: Liver; test: Half life in CD-1 mouse liver microsomes; type: ADME, Microsome
In short: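 CD-1 mouse liver microsomes; compound from 2 mM DMSO stock in 0.1 M sodium phosphate pH 7.4 with NADPH, preincubated 5 min at 37 °C before microsomes added. Aliquots taken at 0–60 min and quenched with ice-cold acetonitrile, run in duplicate. Minus-NADPH control sampled at 0 and 60 min. Remaining parent measured by isocratic C8 HPLC with UV at 220 nm.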

SMILES	MIC99 [1]	selectivity ratio [2]	MIC99 [3]	MIC99 [4]	EC50 [5]	solubility [6]	Drug metabolism [7]	t1/2 [8]	t1/2 [9]
O=C(Nc1nc(-c2ccccn2)cs1)c1cccc(OCc2ccccc2)c1	0.39 µM (≈ 0.151 µg/mL)	32	0.049 µM (≈ 0.019 µg/mL)	0.19 µM (≈ 0.0736 µg/mL)	14.4 µM				
O=C(Nc1nc(-c2ccccn2)cs1)c1cc(F)cc(F)c1	0.19 µM (≈ 0.0603 µg/mL)	8	0.098 µM (≈ 0.0311 µg/mL)	0.049 µM (≈ 0.0155 µg/mL)	1.5 µM				
O=C(Nc1nc(-c2ccccn2)cs1)c1ccccc1Br	0.39 µM (≈ 0.14 µg/mL)			0.098 µM (≈ 0.0353 µg/mL)	3.5 µM				
CC(=O)c1ccccc1C(=O)Nc1nc(-c2ccccn2)cs1	12.5 µM (≈ 4.04 µg/mL)	7	12.5 µM (≈ 4.04 µg/mL)	3.13 µM (≈ 1.01 µg/mL)	86.7 µM				
O=C(Nc1nc(-c2ccccn2)cs1)c1c(F)cccc1Cl	0.78 µM (≈ 0.26 µg/mL)		0.39 µM (≈ 0.13 µg/mL)	0.19 µM (≈ 0.0634 µg/mL)	1.3 µM				
O=C(Nc1nc(-c2ccccn2)cs1)c1ccccc1OCc1ccccc1	> 50 µM		> 50 µM	50 µM (≈ 19.4 µg/mL)		Insoluble			
O=C(Nc1nc(-c2ccccn2)cs1)c1cccc(Cl)c1	0.19 µM (≈ 0.06 µg/mL)	30	0.024 µM (≈ 0.00758 µg/mL)	0.049 µM (≈ 0.0155 µg/mL)	7 µM		Active	28 min	19 min
O=C(Nc1nc(-c2ccccn2)cs1)c1ccc(OCc2ccccc2)cc1	0.19 µM (≈ 0.0736 µg/mL)	6		0.098 µM (≈ 0.038 µg/mL)	2.3 µM				
O=C(Nc1nc(-c2ccccn2)cs1)c1ccc(F)cc1	0.39 µM (≈ 0.117 µg/mL)		0.19 µM (≈ 0.0569 µg/mL)	0.098 µM (≈ 0.0293 µg/mL)	2.5 µM				
Cc1ccccc1C(=O)Nc1nc(-c2ccccn2)cs1	0.39 µM (≈ 0.115 µg/mL)	16	0.19 µM (≈ 0.0561 µg/mL)		6.3 µM				
O=C(Nc1nc(-c2ccccn2)cs1)c1cccc(F)c1F	0.39 µM (≈ 0.124 µg/mL)	18	0.19 µM (≈ 0.0603 µg/mL)	0.098 µM (≈ 0.0311 µg/mL)	7.2 µM				
O=C(Nc1nc(-c2ccccn2)cs1)c1ccc(F)cc1F	0.39 µM (≈ 0.124 µg/mL)	9		0.19 µM (≈ 0.0603 µg/mL)	7.3 µM				
COc1cccc(C(=O)Nc2nc(-c3ccccn3)cs2)c1	0.19 µM (≈ 0.0592 µg/mL)	7		0.098 µM (≈ 0.0305 µg/mL)	2.8 µM				
CC(=O)c1ccc(C(=O)Nc2nc(-c3ccccn3)cs2)cc1	0.39 µM (≈ 0.126 µg/mL)		0.19 µM (≈ 0.0614 µg/mL)		10.5 µM				
O=C(Nc1nc(-c2ccccn2)cs1)c1cccnc1Cl	0.39 µM (≈ 0.124 µg/mL)	2		0.19 µM (≈ 0.0602 µg/mL)	1.9 µM				
CC(=O)c1cccc(C(=O)Nc2nc(-c3ccccn3)cs2)c1	0.39 µM (≈ 0.126 µg/mL)	4	0.19 µM (≈ 0.0614 µg/mL)	0.098 µM (≈ 0.0317 µg/mL)	1.5 µM				
COc1ccc(C(=O)Nc2nc(-c3ccccn3)cs2)cc1	0.39 µM (≈ 0.121 µg/mL)	24	0.19 µM (≈ 0.0592 µg/mL)	0.098 µM (≈ 0.0305 µg/mL)	9.2 µM				16 min
O=C(Nc1nc(-c2ccccn2)cs1)c1ccccn1	6.3 µM (≈ 1.78 µg/mL)	0.9	3.1 µM (≈ 0.875 µg/mL)	1.6 µM (≈ 0.452 µg/mL)	5.4 µM				
COc1ccccc1C(=O)Nc1nc(-c2ccccn2)cs1	6.3 µM (≈ 1.96 µg/mL)	7	3.1 µM (≈ 0.965 µg/mL)	1.6 µM (≈ 0.498 µg/mL)	43.5 µM				
O=C(Nc1nc(-c2ccccn2)cs1)c1ccccc1	0.39 µM (≈ 0.11 µg/mL)	18	0.19 µM (≈ 0.0535 µg/mL)	0.19 µM (≈ 0.0535 µg/mL)	7.1 µM				
O=C(Nc1nc(-c2ccccn2)cs1)c1c(F)cccc1F	0.78 µM (≈ 0.248 µg/mL)	4	0.78 µM (≈ 0.248 µg/mL)	0.19 µM (≈ 0.0603 µg/mL)	3.2 µM				
CCCCCCCC(=O)Nc1nc(-c2ccccn2)cs1	6.3 µM (≈ 1.91 µg/mL)		6.3 µM (≈ 1.91 µg/mL)	0.78 µM (≈ 0.237 µg/mL)					

SMILES	MIC99 [1]	selectivity ratio [2]	MIC99 [3]	MIC99 [4]	EC50 [5]	solubility [6]	Drug metabolism [7]	t1/2 [8]	t1/2 [9]
O=C(Nc1nc(-c2ccccn2)cs1)c1ccccc1O	1.6 µM (≈ 0.476 µg/mL)		1.6 µM (≈ 0.476 µg/mL)	0.19 µM (≈ 0.0565 µg/mL)					
c1ccc(Nc2nc(-c3ccccn3)cs2)cc1	25 µM (≈ 6.33 µg/mL)		12.5 µM (≈ 3.17 µg/mL)	12.5 µM (≈ 3.17 µg/mL)					
O=C(Nc1nc(-c2ccccn2)cs1)c1cccc(F)c1	0.19 µM (≈ 0.0569 µg/mL)	3	0.098 µM (≈ 0.0293 µg/mL)	0.049 µM (≈ 0.0147 µg/mL)	1.2 µM				
COc1ccc(Nc2nc(-c3ccccn3)cs2)c(OC)c1	6.3 µM (≈ 1.97 µg/mL)		6.3 µM (≈ 1.97 µg/mL)	> 12.5 µM					
O=C(Nc1nc(-c2ccccn2)cs1)c1cc(F)ccc1F	0.39 µM (≈ 0.124 µg/mL)	8	0.19 µM (≈ 0.0603 µg/mL)	0.098 µM (≈ 0.0311 µg/mL)	3.3 µM				
Cc1ccc(Nc2nc(-c3ccccn3)cs2)c(C)c1	12.5 µM (≈ 3.52 µg/mL)		12.5 µM (≈ 3.52 µg/mL)	6.3 µM (≈ 1.77 µg/mL)					
O=C(Nc1nc(-c2ccccn2)cs1)c1ccncc1	1.6 µM (≈ 0.452 µg/mL)		3.1 µM (≈ 0.875 µg/mL)	0.78 µM (≈ 0.22 µg/mL)					
Oc1ccccc1Nc1nc(-c2ccccn2)cs1	50 µM (≈ 13.5 µg/mL)		25 µM (≈ 6.73 µg/mL)	> 12.5 µM					
Cc1cccc(C(=O)Nc2nc(-c3ccccn3)cs2)c1	0.19 µM (≈ 0.0561 µg/mL)	11	0.049 µM (≈ 0.0145 µg/mL)	0.049 µM (≈ 0.0145 µg/mL)	4.1 µM				6.7 min
O=C(Nc1nc(-c2ccccn2)cs1)c1ccco1	3.1 µM (≈ 0.841 µg/mL)		6.3 µM (≈ 1.71 µg/mL)	1.6 µM (≈ 0.434 µg/mL)					
Cc1ccc(C(=O)Nc2nc(-c3ccccn3)cs2)cc1	0.39 µM (≈ 0.115 µg/mL)	27	0.19 µM (≈ 0.0561 µg/mL)	0.098 µM (≈ 0.0289 µg/mL)	10.5 µM				
Cc1cccc(Nc2nc(-c3ccccn3)cs2)n1	6.3 µM (≈ 1.69 µg/mL)		3.1 µM (≈ 0.832 µg/mL)	0.78 µM (≈ 0.209 µg/mL)					
O=C(Nc1nc(-c2ccccn2)cs1)c1ccccc1Cl	0.39 µM (≈ 0.123 µg/mL)	1	0.19 µM (≈ 0.06 µg/mL)		2 µM				
FC(F)(F)c1ccccc1Nc1nc(-c2ccccn2)cs1	12 µM (≈ 3.86 µg/mL)		6.3 µM (≈ 2.02 µg/mL)	6.3 µM (≈ 2.02 µg/mL)					
COc1ccc(OC)c(Nc2nc(-c3ccccn3)cs2)c1	> 50 µM		> 50 µM	> 12.5 µM					
O=C(Nc1nc(-c2ccccn2)cs1)c1ccccc1F	1.6 µM (≈ 0.479 µg/mL)		0.39 µM (≈ 0.117 µg/mL)	1.6 µM (≈ 0.479 µg/mL)					
Fc1ccccc1Nc1nc(-c2ccccn2)cs1	50 µM (≈ 13.6 µg/mL)		25 µM (≈ 6.78 µg/mL)	> 12.5 µM					
O=C(Nc1nc(-c2ccccn2)cs1)c1ccc(Br)cc1	0.19 µM (≈ 0.0684 µg/mL)		0.098 µM (≈ 0.0353 µg/mL)	0.049 µM (≈ 0.0177 µg/mL)	4.7 µM				6.8 min
Cc1ccc(Nc2nc(-c3ccccn3)cs2)cc1	12.5 µM (≈ 3.34 µg/mL)		12.5 µM (≈ 3.34 µg/mL)	6.3 µM (≈ 1.68 µg/mL)					
CCCC(=O)Nc1nc(-c2ccccn2)cs1	12 µM (≈ 2.97 µg/mL)		25 µM (≈ 6.18 µg/mL)	12.5 µM (≈ 3.09 µg/mL)					
O=C(Nc1nc(-c2ccccn2)cs1)c1cccc(Br)c1	0.098 µM (≈ 0.0353 µg/mL)		0.024 µM (≈ 0.00865 µg/mL)	0.049 µM (≈ 0.0177 µg/mL)	16.1 µM				11 min
